Reference: ChEMBL document CHEMBL1129690, “Design, synthesis, and structure-activity relationship studies of novel 1-[(1-acyl-4-piperidyl)methyl]-1H-2- methylimidazo[4,5-c]pyridine derivatives as potent, orally active platelet-activating factor antagonists” (J Med Chem, 1996)

What was measured:
[1] = species: Oryctolagus cuniculus; assay: Concentration required to inhibit PAF-induced maximum platelet aggregation in rabbit platelet-rich plasma; type: functional
Outline: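 PRP prepared by centrifugation at 250g, 10 min, 4 °C, and diluted with platelet-poor plasma (3000g, 10 min) to 3.5 × 10⁵ platelets/mm³. Aggregation triggered by C-18-PAF at 1.5 × 10^-8 M and read on a dual-channel aggregometer. IC50 from linear regression of at least four points, each the mean of one to three independent experiments.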

[2] = tested on: Mus musculus; assay: Dosage required to inhibit PAF-induced mortality in mice by 50% through oral administration; type: functional; settings: read-out: ID50 (the source's name)
Outline: (§1)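 Male Swiss mice, 22-26 g, groups of 10. Test article given iv (10 mL/kg, saline vehicle) 5 min before, or po (20 mL/kg, 1% Tween 80) 60 min before, tail-vein C-18-PAF 100 µg/kg plus propranolol 1 mg/kg. Mortality scored 2 h after PAF; % inhibition vs vehicle controls. ID50 by linear regression, ≥4 points.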

[3] = tested on: Mus musculus; assay: Dosage required to inhibit PAF-induced mortality in mice by 50% through intravenous route; type: functional; settings: read-out: ID50 (the source's name); outline: as §1
[4] = tested on: Rattus norvegicus; assay: Dose required to reduce the lowering of the arterial blood pressure caused by PAF by 50% after intravenous administration in rats; type: functional; settings: read-out: ID50 (the source's name)
Outline: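 Rats with both femoral veins catheterized, one for test compound and one for PAF (0.5 µg/kg). Compound given iv in saline (1 mL/kg) 3 min before PAF. Blood pressure monitored; % inhibition of hypotension calculated versus controls. ID50 from linear regression of at least four doses, each the mean of two or more independent experiments.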

[5] = tested on: Mus musculus; assay: Percentage of inhibition by the compound against PAF-induced mortality in mice 5 hr after intravenous administration of 1 mg/Kg; type: functional
Outline: (§2)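 Male Swiss mice given single 1 mg/kg iv dose at time 0. C-18-PAF 100 µg/kg plus propranolol 1 mg/kg injected by lateral tail vein at later times (10-40 mice/time). Deaths scored 2 h after PAF. Percentage inhibition of mortality vs vehicle (saline) controls recorded at each time.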

[6] = tested on: Canis familiaris; assay: Inhibition of PAF-induced platelet aggregation in whole blood obtained after 4 hr from dog injected with an intravenous dose of 1 mg/Kg of compound; type: functional, Canis lupus familiaris
Outline: (§3)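 Male Beagle dogs (8-12 kg) dosed once at 1 mg/kg iv. Venous blood drawn before dosing and at 4 and 6 h, anticoagulated with 3.8% citrate (1:9) and diluted 1:1 in saline.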

[7] = tested on: Mus musculus; assay: Percentage of inhibition by the compound against PAF-induced mortality in mice 7 hr after intravenous administration of 1 mg/Kg; type: functional; outline: as §2
[8] = tested on: Canis familiaris; assay: Inhibition of PAF-induced platelet aggregation in whole blood obtained after 6 hr from dog injected with an intravenous dose of 1 mg/Kg of compound; type: functional, Canis lupus familiaris; outline: as §3
[9] = tested on: Mus musculus; assay: Compound after an intravenous dose of 0.01 mg/Kg was tested for the inhibition of PAF-induced mortality in mice; type: functional; outline: as §1
[10] = tested on: Mus musculus; assay: Compound after an intravenous dose of 0.03 mg/Kg was tested for the inhibition of PAF-induced mortality in mice; type: functional; outline: as §1
[11] = tested on: Mus musculus; assay: Percentage of inhibition by the compound against PAF-induced mortality in mice 3 hr after intravenous administration of 1 mg/Kg; type: functional; outline: as §2

Structure (SMILES)	IC50 [1] [nM]	ED50 [2] [mg/kg]	ED50 [3] [mg/kg]	ED50 [4] [mg/kg]	inhibition in vivo at 1 mg/kg [5] [%]	Inhibition [6] [%]	inhibition in vivo at 1 mg/kg [7] [%]	Inhibition [8] [%]	inhibition in vivo at 0.01 mg/kg [9] [%]	inhibition in vivo at 0.03 mg/kg [10] [%]	inhibition in vivo at 1 mg/kg [11] [%]
Cc1nc2cnccc2n1CC1CCN(C(=O)NC(c2ccccc2)c2ccccc2)CC1	8.1	> 1	> 0.03	0.14							
COC(=O)NC(CC(=O)N1CCC(Cn2c(C)nc3cnccc32)CC1)c1ccccc1 (configuration not stated)	12	0.1	0.0027	0.035							
COc1ccccc1N(C)CC(=O)N1CCC(Cn2c(C)nc3cnccc32)CC1	14	> 1	0.0066	0.063	90	100	70	87			
Cc1nc2cnccc2n1CC1CCN(C(=O)CC(O)(c2ccccc2)C(F)(F)F)CC1 (configuration not stated)	36	0.032	0.0029		90		70				
CCOC(=O)[C@@H](NC(=O)N1CCC(Cn2c(C)nc3cnccc32)CC1)c1ccccc1	16	> 1		0.061					50		
Cc1nc2cnccc2n1CC1CCN(C(=O)N[C@@H](C)c2ccccc2)CC1	41	> 1		0.21						45	
Cc1nnc2n1-c1sc(CCC(=O)N3CCOCC3)cc1C(c1ccccc1Cl)=NC2 [APAFANT]	91	1.24	0.084	0.17	27	100	31	55			55
N#CC(c1cccnc1)C1CCN(C(=O)CNC(c2ccccc2)c2ccccc2)CC1 (configuration not stated)	24	2.6		0.03							
CCOC(=O)[C@H](CC(C)C)NC(=O)N1CCC(Cn2c(C)nc3cnccc32)CC1	12	> 1	0.0027	0.03							
Cc1nc2cnccc2n1CC1CCN(C(=O)CC(O)(c2ccccc2)c2ccccc2)CC1	640	0.03	0.03	0.013							
COC/C(=C\C(=O)N1CCC(Cn2c(C)nc3cnccc32)CC1)c1ccccc1	18	> 1	0.0079	0.022							
Cc1nc2cnccc2n1CC1CCN(C(=O)CC(c2ccccc2)c2ccccc2)CC1	7.6	0.092	0.0008		100	100	100	100			100
Cc1nc2cnccc2n1CC1CCN(C(=O)CC(C)(C)c2ccccc2)CC1	6.7	1	0.0027		88	100	50	100			
CCOC(=O)[C@H](NC(=O)N1CCC(Cn2c(C)nc3cnccc32)CC1)c1ccccc1	150	> 1	0.02	0.069							
Cc1nc2cnccc2n1CC1CCN(C(=O)OCC2(c3ccccc3)CC2)CC1	35	> 1	0.012								
Cc1nc2cnccc2n1CC1CCN(S(=O)(=O)CC(C)(C)c2ccccc2)CC1	6.2	> 1		0.087					50		
Cc1nc2cnccc2n1CC1CCN(C(=O)CN(C)c2ccccc2)CC1	23	> 1	> 0.03	0.31							

Structure (SMILES)	IC50 [1] [nM]	ED50 [2] [mg/kg]	ED50 [3] [mg/kg]	ED50 [4] [mg/kg]	inhibition in vivo at 1 mg/kg [5] [%]	Inhibition [6] [%]	inhibition in vivo at 1 mg/kg [7] [%]	Inhibition [8] [%]	inhibition in vivo at 0.01 mg/kg [9] [%]	inhibition in vivo at 0.03 mg/kg [10] [%]	inhibition in vivo at 1 mg/kg [11] [%]
Cc1nc2cnccc2n1C1CCN(C(=O)CC(c2ccccc2)c2ccccc2)CC1	100	> 3		0.41							
CCOC[C@@H](NC(=O)N1CCC(Cn2c(C)nc3cnccc32)CC1)c1ccccc1	17	1	0.01								
Cc1nc2cnccc2n1CC1CCN(C(=O)N[C@H](C)c2ccccc2)CC1	13	1	0.0047		56	100	22	77			
CCCC(CC(=O)N1CCC(Cn2c(C)nc3cnccc32)CC1)c1ccccc1 (configuration not stated)	11	1	0.01								
COC(=O)NC(CC(=O)N1CCC(n2c(C)nc3cnccc32)CC1)c1ccccc1 (configuration not stated)	1300			0.56							
Cc1nc2cnccc2n1CC1CCN(C(=O)NC2(c3ccccc3)CC2)CC1	17	0.3	0.002								
COC(=O)NC(CC(=O)N1CCN(C(C#N)c2cccnc2C)CC1)c1ccccc1 (configuration not stated)	41	0.044	0.0055	0.015							
Cc1nc2cnccc2n1CC1CCN(C(=O)CC(C)(O)c2ccccc2)CC1 (configuration not stated)	6.9	1	0.0029		80	59	60	43			
CC/C(=C\C(=O)N1CCC(Cn2c(C)nc3cnccc32)CC1)c1ccccc1	13	> 1		0.0054						50	
COc1ccccc1CCC(=O)N1CCC(Cn2c(C)nc3cnccc32)CC1	15	> 1	0.0033	0.045							
Cc1nc2cnccc2n1CC1CCN(C(=O)C=C(c2ccccc2)c2ccccc2)CC1	240	> 1	0.0037	0.011							
Cc1nc2cnccc2n1CC1CCN(C(=O)CCc2ccccc2)CC1	60	> 1	0.013	> 5							
CCOC(=O)[C@H](CC(C)C)N(C)S(=O)(=O)c1ccc(Cn2c(C)nc3cnccc32)cc1 [LEXIPAFANT]	3.6	0.11	0.0021	0.0037	95	100	56	100			100
Cc1nc2cnccc2n1CC1CCN(C(=O)CC(C)c2ccccc2)CC1 (configuration not stated)	12	1	0.003								
Cc1nc2cnccc2n1CC1CCN(C(=O)CNC(c2ccccc2)c2ccccc2)CC1	13	1	0.0041	0.067							
CCOC(=O)C(CC(=O)N1CCC(Cn2c(C)nc3cnccc32)CC1)c1ccccc1 (configuration not stated)	12			0.17						45	
Cc1ncccc1C(C#N)N1CCN(C(=O)CNC(c2ccccc2)c2ccccc2)CC1 (configuration not stated)	40	0.3	0.009	0.021	15	39					30
